Data on 26 compounds can be found in ChEMBL document CHEMBL4145627, “Expansion of cat-ELCCA for the Discovery of Small Molecule Inhibitors of the Pre-let-7-Lin28 RNA-Protein Interaction” (ACS Med Chem Lett, 2018).

For assay [1], the target named is T1, Protein lin-28 homolog A (Mus musculus, UniProt Q8K3Y3).
T1 sequence (Q8K3Y3 whole entry): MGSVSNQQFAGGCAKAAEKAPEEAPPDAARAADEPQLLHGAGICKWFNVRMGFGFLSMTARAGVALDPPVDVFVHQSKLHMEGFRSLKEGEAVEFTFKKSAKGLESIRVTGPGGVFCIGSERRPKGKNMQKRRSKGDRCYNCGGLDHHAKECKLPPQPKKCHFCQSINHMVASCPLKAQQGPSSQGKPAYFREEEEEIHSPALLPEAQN
Kind of assay: (§1) Binding affinity to mouse N-terminal Halo-fused/biotin-labelled Lin28A expressed in Escherichia coli BL21(DE3) assessed as inhibition of protein interaction with pre-Let-7d microRNA measured after 1 hr by cat-ELCCA. Put shortly: (§2)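 Biotinylated HaloTag-mLin28A (10 μL of 200 nM in storage buffer) immobilized on streptavidin plates overnight at 4 °C. TCO-pre-let-7d (200 nM in binding buffer) added with compound, 5% DMSO final, 1 h at 25 °C. Then mTet-HRP (750 nM) click for 1 h at 25 °C, washes, chemiluminescent read. CRCs were eight points, 3.3–120 μM.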

For assay [2], the target named is T2, Protein lin-28 homolog A (Mus musculus) (UniProt Q8K3Y3).
T2 sequence (whole entry): T1 sequence (Q8K3Y3 whole entry)
The description is as §1. Put shortly:
as §2

Assay [3] is described as follows: Binding affinity to synthetic biotinylated pre-let-7d microRNA at 6.25 to 100 uM by surface plasmon resonance analysis. Put shortly: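 SPR with biotinylated pre-let-7d immobilized at 2,300 RU on BioCap chip. Analytes at 100, 50, 25, 12.5, 6.25 μM, injected 30 μL at 30 μL/min; regeneration between cycles.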
Assay [4] concerns the target T3, Protein lin-28 homolog B (Homo sapiens) (UniProt Q6ZN17).
T3 sequence (whole entry): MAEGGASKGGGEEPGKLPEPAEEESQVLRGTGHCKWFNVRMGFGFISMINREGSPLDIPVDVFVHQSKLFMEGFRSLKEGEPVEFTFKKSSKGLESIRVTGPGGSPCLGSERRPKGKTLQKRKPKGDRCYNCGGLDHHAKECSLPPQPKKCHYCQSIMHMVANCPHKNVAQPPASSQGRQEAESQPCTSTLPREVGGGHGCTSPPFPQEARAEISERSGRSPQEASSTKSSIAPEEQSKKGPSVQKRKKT
Kind of assay: Binding affinity to human N-terminal Halo-fused/biotin-labelled Lin28B expressed in Escherichia coli BL21(DE3) assessed as inhibition of protein interaction with pre-Let-7d microRNA measured after 1 hr by cat-ELCCA. Put shortly: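 Human Lin28B, cloned from A549 cDNA as a HaloTag fusion, expressed in E. coli (IPTG 500 μM, overnight 37 °C), Ni-NTA purified, biotinylated with Biotin-PEG7-HaloTag ligand (10 equiv, overnight 4 °C), immobilized on streptavidin plates. TCO-labelled pre-let-7d plus compound in Tris binding buffer with ZnCl₂ and β-mercaptoethanol, 5% DMSO final, 25 °C 1 h. Bound RNA detected by mTet-HRP click chemistry and chemiluminescence. IC50 from curves.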

The target of assay [5] is T2, Protein lin-28 homolog A (Mus musculus). Kind of assay: Binding affinity to mouse N-terminal Halo-fused/biotin-labelled Lin28A expressed in Escherichia coli BL21(DE3) assessed as inhibition of protein interaction with microRNA at 20 to 50 uM by electrophoretic mobility shift assay. In general terms: Mobility shift assays separate free from complexed probe on a gel.
The target in assay [6] is Eukaryotic translation initiation factor 4E/Eukaryotic translation initiation factor 4E-binding protein 1 (Homo sapiens) (UniProt P06730+Q13541). Kind of assay: Inhibition of eIF4E-4E-BP1 (unknown origin) interaction at 100 uM by cat-ELCCA. It is filed as protein assay. Put shortly:
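Counter-screen: eIF4E–4E-BP1 interaction read by cat-ELCCA with compound at 100 μM; assay setup cited to earlier work.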

The target in assay [7] is T2, Protein lin-28 homolog A (Mus musculus). Kind of assay: Binding affinity to mouse N-terminal Halo-fused/biotin-labelled Lin28A expressed in Escherichia coli BL21(DE3) assessed as inhibition of protein interaction with pre-Let-7d microRNA by electrophoretic mobility shift assay.
Assay [8] concerns the target Endoribonuclease Dicer (Homo sapiens) (UniProt Q9UPY3). Kind of assay: Binding affinity to dicer (unknown origin) assessed as inhibition of dicer-meditated pre-let-7d microRNA maturation at 100 uM by electrophoretic mobility shift assay. The gist of the method: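 Dicer-mediated pre-let-7d maturation tested with compound at 100 μM; samples run with and without Dicer; procedure cited to earlier work.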

For assay [9], the target named is T2, Protein lin-28 homolog A (Mus musculus). Kind of assay: Binding affinity to mouse N-terminal Halo-fused/biotin-labelled Lin28A expressed in Escherichia coli BL21(DE3) assessed as inhibition of protein interaction with pre-Let-7a microRNA at 20 to 50 uM by electrophoretic mobility shift assay.
For assay [10] the target is unchanged. Kind of assay: Binding affinity to mouse N-terminal Halo-fused/biotin-labelled Lin28A expressed in Escherichia coli BL21(DE3) at 18.7 to 75 uM by surface plasmon resonance analysis. Put shortly:
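SPR on BioCap chip with biotinylated HaloTag-Lin28A immobilized at 2,300 RU. Running buffer: 50 mM Tris pH 7.6, 150 mM NaCl, 1 mM β-ME, 5% glycerol, 0.05% Tween-20, 1 mM ZnCl₂, 5% DMSO. Analytes at 75, 37.5, 18.7 μM, injected 50 μL at 50 μL/min; regeneration between cycles.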

The structures appear in SMILES notation. Calls of active or inactive are those of the source. The rule behind the calls is not given here.

Endoribonuclease Dicer (Homo sapiens), sequence (Q9UPY3 whole entry): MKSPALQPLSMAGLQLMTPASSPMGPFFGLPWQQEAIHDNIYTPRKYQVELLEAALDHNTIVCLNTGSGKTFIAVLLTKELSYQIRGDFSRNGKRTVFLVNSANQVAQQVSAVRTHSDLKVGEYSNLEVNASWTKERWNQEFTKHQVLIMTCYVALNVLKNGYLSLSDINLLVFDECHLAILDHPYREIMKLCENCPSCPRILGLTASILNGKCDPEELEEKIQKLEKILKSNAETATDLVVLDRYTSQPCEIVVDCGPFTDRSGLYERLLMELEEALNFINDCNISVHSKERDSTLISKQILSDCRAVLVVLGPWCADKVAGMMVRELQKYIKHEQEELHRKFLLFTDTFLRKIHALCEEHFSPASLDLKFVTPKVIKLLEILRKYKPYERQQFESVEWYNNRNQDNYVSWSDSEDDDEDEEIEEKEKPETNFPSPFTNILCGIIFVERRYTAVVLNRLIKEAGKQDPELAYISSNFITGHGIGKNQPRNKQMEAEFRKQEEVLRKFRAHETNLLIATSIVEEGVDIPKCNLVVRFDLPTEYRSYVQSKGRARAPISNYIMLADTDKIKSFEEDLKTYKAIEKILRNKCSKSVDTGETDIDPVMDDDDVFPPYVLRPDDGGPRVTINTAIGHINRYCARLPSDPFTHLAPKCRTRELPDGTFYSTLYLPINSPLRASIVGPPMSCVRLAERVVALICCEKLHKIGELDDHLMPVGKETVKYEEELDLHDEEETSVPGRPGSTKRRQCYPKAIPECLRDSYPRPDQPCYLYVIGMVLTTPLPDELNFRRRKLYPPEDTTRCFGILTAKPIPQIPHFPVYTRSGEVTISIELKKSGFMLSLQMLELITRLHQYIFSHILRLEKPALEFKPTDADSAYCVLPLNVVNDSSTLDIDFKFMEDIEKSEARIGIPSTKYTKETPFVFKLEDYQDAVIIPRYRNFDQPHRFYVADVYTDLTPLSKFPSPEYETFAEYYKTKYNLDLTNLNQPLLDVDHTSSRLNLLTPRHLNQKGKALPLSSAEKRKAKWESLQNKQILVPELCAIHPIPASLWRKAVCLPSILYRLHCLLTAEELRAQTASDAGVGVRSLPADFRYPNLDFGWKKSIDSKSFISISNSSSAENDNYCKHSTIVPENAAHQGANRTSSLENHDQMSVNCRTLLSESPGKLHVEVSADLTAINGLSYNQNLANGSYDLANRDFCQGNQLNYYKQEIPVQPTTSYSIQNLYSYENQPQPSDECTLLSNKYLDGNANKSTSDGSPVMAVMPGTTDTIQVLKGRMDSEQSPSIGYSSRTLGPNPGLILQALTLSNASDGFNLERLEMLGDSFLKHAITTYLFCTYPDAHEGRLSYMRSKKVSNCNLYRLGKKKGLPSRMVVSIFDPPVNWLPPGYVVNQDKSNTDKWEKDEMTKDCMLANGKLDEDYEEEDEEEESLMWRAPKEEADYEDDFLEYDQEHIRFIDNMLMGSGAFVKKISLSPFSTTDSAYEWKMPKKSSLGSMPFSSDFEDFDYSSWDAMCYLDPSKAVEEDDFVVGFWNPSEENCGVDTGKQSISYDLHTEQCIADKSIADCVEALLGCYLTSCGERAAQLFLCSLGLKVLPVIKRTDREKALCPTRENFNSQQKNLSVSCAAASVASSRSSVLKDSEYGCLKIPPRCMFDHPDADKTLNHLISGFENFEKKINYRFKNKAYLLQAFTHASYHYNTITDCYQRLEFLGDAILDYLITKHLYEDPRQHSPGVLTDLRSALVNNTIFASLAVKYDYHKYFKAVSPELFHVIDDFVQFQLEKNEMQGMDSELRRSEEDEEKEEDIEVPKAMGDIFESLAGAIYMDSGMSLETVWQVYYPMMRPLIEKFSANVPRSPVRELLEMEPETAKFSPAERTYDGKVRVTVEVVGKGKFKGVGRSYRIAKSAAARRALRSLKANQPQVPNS
Eukaryotic translation initiation factor 4E/Eukaryotic translation initiation factor 4E-binding protein 1 (Homo sapiens), sequence (P06730 2-217 limits assumed): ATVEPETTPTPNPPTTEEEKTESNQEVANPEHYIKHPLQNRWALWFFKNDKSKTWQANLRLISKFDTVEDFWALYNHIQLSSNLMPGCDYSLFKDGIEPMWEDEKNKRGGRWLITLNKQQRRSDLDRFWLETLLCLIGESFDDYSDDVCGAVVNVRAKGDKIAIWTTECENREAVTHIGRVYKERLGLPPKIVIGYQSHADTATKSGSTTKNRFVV
Eukaryotic translation initiation factor 4E/Eukaryotic translation initiation factor 4E-binding protein 1 (Homo sapiens), sequence (Q13541 2-118 partner limits assumed): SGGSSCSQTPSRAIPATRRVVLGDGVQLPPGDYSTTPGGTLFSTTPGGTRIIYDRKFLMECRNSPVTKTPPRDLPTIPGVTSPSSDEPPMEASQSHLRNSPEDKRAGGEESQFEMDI

For orientation: IC50 means the point on the concentration scale where inhibition reaches its midpoint. In the case of `Cc1ccc(S(=O)(=O)Nc2ccc(F)cc2NS(=O)(=O)c2ccc(C)c(Cl)c2)cc1Cl`, in assay [1], the IC50 worked out at 3.7 µM.
With `Nc1ccccc1NS(=O)(=O)c1ccccc1`, the inhibition entry in [2] is “inactive”.
For the compound `O=S(=O)(Nc1ccccc1NS(=O)(=O)c1ccc(Cl)cc1)c1ccc(Cl)cc1`, the IC50 in assay [1] worked out at 27.5 µM.
On the same count and under the same terms, in the case of `O=S(=O)(Nc1ccccc1NS(=O)(=O)c1ccc(Br)cc1)c1ccc(Br)cc1` it was 17.5 µM.
Same read-out and setting: then `Cc1ccc(NS(=O)(=O)c2ccccc2)c(NS(=O)(=O)c2ccccc2)c1`, with 28.8 µM; and `O=S(=O)(Nc1ccccc1NS(=O)(=O)c1ccccc1)c1ccccc1`, with 32.2 µM.
Consider `O=C(Nc1ccccc1NC(=O)c1ccccc1)c1ccccc1`, for which, in assay [2], the inhibition entry was “inactive”.
Consider `COc1ccc(S(=O)(=O)Nc2ccccc2NS(=O)(=O)c2ccc(OC)cc2)cc1`, for which the 50% inhibitory concentration (IC50) in [1] was 16.7 µM.
On the same count and under the same terms, in the case of `Cc1ccc(S(=O)(=O)Nc2ccccc2NS(=O)(=O)c2ccc(C)c(Cl)c2)cc1Cl` it was 2.3 µM; in that of `O=S(=O)(Nc1ccccc1NS(=O)(=O)c1cccc(Cl)c1)c1cccc(Cl)c1`, 5.7 µM; in that of `O=S(=O)(Nc1ccccc1NS(=O)(=O)c1ccc(F)cc1)c1ccc(F)cc1`, 28.3 µM.
The same measure, in the same setting: in the case of `O=S(=O)(Nc1ccccc1NS(=O)(=O)c1cccc(Br)c1)c1ccc(F)cc1` it was 16.2 µM; in that of `O=S(=O)(Nc1ccccc1NS(=O)(=O)c1cccc(Cl)c1)c1ccc(F)cc1`, 10.8 µM; in that of `CC(=O)Nc1ccc(S(=O)(=O)Nc2ccccc2NS(=O)(=O)c2ccc(NC(C)=O)cc2)cc1`, 62.5 µM.
The same measure, in the same setting: in the case of `O=S(=O)(Nc1ccccc1NS(=O)(=O)c1ccc(F)cc1)c1ccccc1` it was 13.9 µM.
With `Cc1ccc(S(=O)(=O)Nc2ccc(F)cc2NS(=O)(=O)c2ccc(C)cc2)cc1`, the result in assay [3] was inactive. Also, the inhibition entry in assay [4], in assay [5], in assay [7] and in [9] was “Active” throughout. Further, the IC50 in assay [1] came out at 8.3 µM. In addition, the inhibition result in [6] and in assay [8] was “inactive” throughout. The result in assay [10] was Active.
For `O=S(=O)(Nc1ccccc1NS(=O)(=O)c1ccc(Cl)cc1)c1ccc(F)cc1`, the IC50 in assay [1] is 27.3 µM.
With `O=S(=O)(Nc1cccc(NS(=O)(=O)c2ccccc2)c1)c1ccccc1`, the inhibition entry in [2] was “inactive”.
Regarding `Cc1ccc(S(=O)(=O)Nc2ccc(C)cc2NS(=O)(=O)c2cccc(C(F)(F)F)c2)cc1`, the inhibition entry in assay [4], in assay [5], in assay [7] and in assay [9] was “Active” each time. Besides, the 50% inhibitory concentration (IC50) in assay [1] is 10.4 µM. Moreover, the inhibition result in assay [8] is “inactive”.
`Cc1ccc(NS(=O)(=O)c2cccc(Cl)c2)c(NS(=O)(=O)c2cccc(Cl)c2)c1`: the IC50 in [1] was determined as 4.3 µM.
Same read-out and setting: in the case of `Cc1ccc(S(=O)(=O)Nc2ccc(C)cc2NS(=O)(=O)c2ccc(C)cc2)cc1` it was 14.1 µM; in that of `Cc1ccc(NS(=O)(=O)c2ccc(F)cc2)c(NS(=O)(=O)c2ccc(F)cc2)c1`, 16.2 µM; in that of `COc1ccc(S(=O)(=O)Nc2ccccc2NS(=O)(=O)c2ccc(F)cc2)cc1`, 17.2 µM.
Consider `O=S(=O)(c1ccccc1)N1CCN(S(=O)(=O)c2ccccc2)c2ccccc21`, for which the inhibition result in assay [2] is “inactive”.
For the compound `Cc1ccc(S(=O)(=O)Nc2ccc(C)cc2NS(=O)(=O)c2ccc(F)cc2)cc1`, the concentration for half-maximal inhibition (IC50) in assay [1] was determined as 11.7 µM.
For `Cc1ccc(NS(=O)(=O)c2ccc(Cl)cc2)c(NS(=O)(=O)c2ccc(Cl)cc2)c1`, the IC50 in assay [1] came to 28.4 µM.
